Data reported in article PMC2775413 (Bioorganic & medicinal chemistry, 2009).

Experiments:
[1] = Mouse brain uptake study after i.p. injection; type: in vivo; conditions: for Brain AUC over the 20-minute experiment compared with 5: i.p., 5 at 3.7 mg/kg
[2] = Standard microsome assay; type: in vitro ADME, rat; conditions: 37 °C
[3] = Metabolism of prodrugs in fresh mouse plasma with NADPH regenerating system; type: in vitro ADME; conditions: 37 °C; for Metabolism in fresh mouse plasma (prodrug remaining by HPLC): NADPH regenerating system, over 80 minutes
[4] = Metabolism in fresh mouse brain homogenate with NADPH; type: in vitro ADME; conditions: PBS pH 7.4, 37 °C, NADPH in excess
Outline: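 Three fresh mouse brains were homogenized in PBS pH 7.4 (1 mL per brain) with NADPH regenerating buffers A and B, then pooled. Test compound was added from a 200 μM stock and incubated at 37 °C for 0, 10, 20 and 40 min. Reactions were stopped by heating to 95 °C for 1 min. HPLC with UV at 310 or 260 nm depending on compound; analyte/internal standard peak-area ratio normalized to t = 0.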

[5] = Anaerobic microsome assay for azide metabolism; type: in vitro ADME, rat
Outline: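 Rat liver microsomes, NADPH regenerating system, test azide added from a 100 μM stock. PBS was deoxygenated by N2 bubbling for 15 min. Vials were sealed with septa, the headspace N2-purged and kept under an N2 balloon, and equilibrated at 37 °C. Microsomes were injected through the septum and incubated 0, 10, 20, 40 min. Acetonitrile quench, protein precipitation at 0 °C, supernatant dried, reconstituted in 2% formic acid, HPLC; peak area normalized to t = 0.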

For `Cc1cc(N)nc(C[C@@H]2CNC[C@@H]2OCCN(CCc2cccc(F)c2)C(=O)OCc2ccccc2)c1` [Compound 8, Benzyl 2-(4-((6-amino-4-methylpyridin-2-yl)-methyl)pyrrolidin-3-yloxy)ethyl(3-fluoro-phenethyl)carbamate], the Peak plasma concentration ([1]; mouse, i.p. 5.1 mg/kg, 20-minute experiment) was “around 1 μM” and the “Brain AUC over the 20-minute experiment compared with 5” value ([1]; mouse) was “much lower”.

With `Cc1cc(N)nc(C[C@@H]2CNC[C@@H]2OCCNCCc2cccc(F)c2)c1` [Compound 5] the “Amount of compound lost with rat liver microsomes” value ([2]; over 30 minutes, in presence and absence of NADPH) was “approximately 20%” and the Toxicity in mice ([1]; i.p. injection at 3.7 mg/kg) was “no toxicity was observed”.

For `Cc1cc(N)nc(C[C@@H]2CNC[C@@H]2OCCN=[N+]=[N-])c1` (racemic) [Compound 1, 6-((4-(2-Azidoethoxy)pyrrolidin-3-yl)methyl)-4-methyl-pyridin-2-amine], the “Metabolism in fresh mouse plasma (prodrug remaining by HPLC)” value [3] was “No significant metabolism”, the “Metabolism in mouse brain homogenate (compound amount over time)” value [4] was “did not decrease” and the “Formation of amine from azide (mass spectral analysis of reaction mixtures)” value ([5]; anaerobic microsome incubation) was “no peak corresponding to the amine”.

In the case of `CC(=O)N(CCO[C@H]1CNC[C@H]1Cc1cc(C)cc(N)n1)CCc1cccc(F)c1` (racemic) [Compound 6, N-(2-(4-((6-Amino-4-methylpyridin-2-yl)-methyl)pyrrolidin-3-yloxy)ethyl)-N-(3-fluoro-phenethyl)acetamide], the “Time of peak brain concentration” value ([1]; mouse, i.p. 4.1 mg/kg, 20-minute experiment) is reported as 5 min and the “Brain AUC over the 20-minute experiment compared with 5” value ([1]; mouse) is reported as “roughly the same”.

`COC(=O)N(CCO[C@H]1CNC[C@H]1Cc1cc(C)cc(N)n1)CCc1cccc(F)c1` (racemic) [Compound 7, Methyl 2-(4-((6-amino-4-methylpyridin-2-yl)-methyl)pyrrolidin-3-yloxy)ethyl(3-fluoro-phenethyl)carbamate] gave a Tmax ([1]; mouse, plasma, ip, 4.3 mg/kg) of 5 min.

With `Cc1cc(-c2ccccc2)nnc1NCCN1CCOCC1` [minaprine, reference compound] the “Concentration remaining with microsomes at 20 min” value ([2]; 20 min) was “not quantifiable” and the “Metabolism by microsomes under anaerobic conditions” value ([5]; 37 °C, deoxygenated buffer, nitrogen atmosphere, NADPH) was “metabolized readily”.

For “1-((S)-1-{2-[2-aminoethyl]phenylamino}-5-nitroguanidinopentan-2-ylcarbamoyloxy)ethyl pivalate [Compound 3]”, the “Conversion of prodrug to parent compound (4) in mouse plasma” value ([3]; HPLC peak of 4 over time) was “converted to the parent compound”, the “Metabolism in fresh mouse plasma (prodrug remaining by HPLC)” value [3] was “rapid” and the “Metabolism in mouse brain homogenate (compound amount over time)” value [4] was “decreased over the course of the experiment”.
